Values after ≈ are worked out from the molar mass of the structure shown.
Legend:
Acinetobacter baumannii = test: Antibacterial activity against Acinetobacter baumannii CAN-ICU 63169 after 24 hrs by macrobroth dilution method; format: functional; settings: CAN-ICU 63169, 24 h
Procedure, shortened: (§1)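 Broth macrodilution was run following CLSI methodology against ATCC reference strains and clinical isolates from the Canadian Intensive Care Unit (CAN-ICU) study, with Gram-positive and Gram-negative organisms tested. The value is the minimum inhibitory concentration, reported in μg/mL.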

Escherichia coli [1] = test: Antibacterial activity against Escherichia coli CAN-ICU 63074 after 24 hrs by macrobroth dilution method; format: functional; settings: CAN-ICU 63074, 24 h; procedure, shortened: as §1
Klebsiella pneumoniae = test: Antibacterial activity against Klebsiella pneumoniae ATCC 13883 after 24 hrs by macrobroth dilution method; settings: ATCC 13883, 24 h
[2] = system: Staphylococcus epidermidis; test: Antibacterial activity against Staphylococcus epidermidis […] after 24 hrs by macrobroth dilution method; format: functional; procedure, shortened: as §1
Staphylococcus aureus [3] = test: Antibacterial activity against Staphylococcus aureus ATCC 29213 after 24 hrs by macrobroth dilution method; format: functional; settings: ATCC 29213, 24 h
Procedure, shortened: (§2)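 Reference strains from the American Type Culture Collection were tested by broth macrodilution following CLSI methodology. The read-out was the minimum inhibitory concentration, reported in μg/mL. The same method was used for the Gram-positive and Gram-negative organisms.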

[4] = system: Staphylococcus epidermidis; test: Antibacterial activity against methicillin-resistant Staphylococcus epidermidis ATCC 14990 after 24 hrs by macrobroth dilution method; format: functional; settings: ATCC 14990, 24 h
Streptococcus pneumoniae = test: Antibacterial activity against Streptococcus pneumoniae ATCC 49619 after 24 hrs by macrobroth dilution method; format: functional; settings: ATCC 49619, 24 h; procedure, shortened: as §1
Escherichia coli [5] = test: Antibacterial activity against Escherichia coli ATCC 25922 after 24 hrs by macrobroth dilution method; format: functional; settings: ATCC 25922, 24 h; procedure, shortened: as §2
Pseudomonas aeruginosa [6] = test: Antibacterial activity against Pseudomonas aeruginosa CAN-ICU 62308 after 24 hrs by macrobroth dilution method; format: functional; settings: CAN-ICU 62308, 24 h; procedure, shortened: as §1
[7] = system: Stenotrophomonas maltophilia; test: Antibacterial activity against Stenotrophomonas maltophilia CAN-ICU 62585 after 24 hrs by macrobroth dilution method; format: functional; settings: CAN-ICU 62585, 24 h; procedure, shortened: as §1
Escherichia coli [8] = test: Antibacterial activity against gentamicin-resistant Escherichia coli ATCC 6174 after 24 hrs by macrobroth dilution method; format: functional; settings: ATCC 6174, 24 h; procedure, shortened: as §2
Staphylococcus aureus [9] = test: Antibacterial activity against methicillin-resistant Staphylococcus aureus ATCC 33592 after 24 hrs by macrobroth dilution method; format: functional; settings: ATCC 33592, 24 h; procedure, shortened: as §2
Pseudomonas aeruginosa [10] = test: Antibacterial activity against Pseudomonas aeruginosa ATCC 27853 after 24 hrs by macrobroth dilution method; format: functional; settings: ATCC 27853, 24 h; procedure, shortened: as §1

Structure (SMILES)	MIC (Acinetobacter baumannii) [µg/mL]	MIC (Escherichia coli [1]) [µg/mL]	MIC (Klebsiella pneumoniae) [µg/mL]	MIC [2] [µg/mL]	MIC (Staphylococcus aureus [3]) [µg/mL]	MIC [4] [µg/mL]	MIC (Streptococcus pneumoniae) [µg/mL]	MIC (Escherichia coli [5]) [µg/mL]	MIC (Pseudomonas aeruginosa [6]) [µg/mL]	MIC [7] [µg/mL]	MIC (Escherichia coli [8]) [µg/mL]	MIC (Staphylococcus aureus [9]) [µg/mL]	MIC (Pseudomonas aeruginosa [10]) [µg/mL]
NC[C@@H]1O[C@H](O[C@H]2[C@@H](OC(=O)Nc3ccc(Cl)cc3)[C@H](O[C@@H]3[C@@H](OC(=O)Nc4ccc(Cl)cc4)[C@H](N)C[C@H](N)[C@H]3O[C@H]3O[C@H](CN)[C@@H](OC(=O)Nc4ccc(Cl)cc4)[C@H](OC(=O)Nc4ccc(Cl)cc4)[C@H]3N)O[C@@H]2COC(=O)Nc2ccc(Cl)cc2)[C@H](N)[C@@H](OC(=O)Nc2ccc(Cl)cc2)[C@@H]1OC(=O)Nc1ccc(Cl)cc1.O=C(O)C(F)(F)F	> 256	256	256	16	64	32	128	> 256	256	128	> 256	64	> 256
NC[C@@H]1O[C@H](O[C@H]2[C@@H](OCc3ccc(Cl)cc3)[C@H](O[C@@H]3[C@@H](OCc4ccc(Cl)cc4)[C@H](N)C[C@H](N)[C@H]3O[C@H]3O[C@H](CN)[C@@H](OCc4ccc(Cl)cc4)[C@H](OCc4ccc(Cl)cc4)[C@H]3N)O[C@@H]2COCc2ccc(Cl)cc2)[C@H](N)[C@@H](OCc2ccc(Cl)cc2)[C@@H]1OCc1ccc(Cl)cc1.O=C(O)C(F)(F)F	> 128	64	128	32	64	64	128	128	> 128	> 128	> 128	64	> 128
NCC[C@H](O)C(=O)N[C@@H]1C[C@H](N)[C@@H](O[C@H]2O[C@H](CN)[C@@H](O)[C@H](O)[C@H]2O)[C@H](O)[C@H]1O[C@H]1O[C@H](CO)[C@@H](O)[C@H](N)[C@H]1O [AMIKACIN]	128 (≈ 219 µM)	32 (≈ 54.6 µM)	0.5 (≈ 0.854 µM)	1 (≈ 1.71 µM)	4 (≈ 6.83 µM)	2 (≈ 3.42 µM)	8 (≈ 13.7 µM)	4 (≈ 6.83 µM)	128 (≈ 219 µM)	> 512	2 (≈ 3.42 µM)	8 (≈ 13.7 µM)	4 (≈ 6.83 µM)
COC[C@H]1O[C@@H](O[C@@H]2[C@@H](OC)[C@H](N)C[C@H](N)[C@H]2O[C@H]2O[C@H](CN)[C@@H](OC)[C@H](OC)[C@H]2N)[C@H](OC)[C@@H]1O[C@H]1O[C@@H](CN)[C@@H](OC)[C@H](OC)[C@H]1N.O=C(O)C(F)(F)F	> 256	> 256	> 256	256	> 256	> 256	> 256	> 256	> 256	> 256	> 256	> 256	> 256
NC[C@@H]1O[C@H](O[C@H]2[C@@H](OC(=O)Nc3ccccc3)[C@H](O[C@@H]3[C@@H](OC(=O)Nc4ccccc4)[C@H](N)C[C@H](N)[C@H]3O[C@H]3O[C@H](CN)[C@@H](OC(=O)Nc4ccccc4)[C@H](OC(=O)Nc4ccccc4)[C@H]3N)O[C@@H]2COC(=O)Nc2ccccc2)[C@H](N)[C@@H](OC(=O)Nc2ccccc2)[C@@H]1OC(=O)Nc1ccccc1.O=C(O)C(F)(F)F	32	16	256	0.5	1	0.5	16	32	128	4	16	1	256
COC[C@H]1O[C@H](O[C@@H]2[C@@H](OC)[C@H](OC3O[C@H](CN)[C@@H](OC)[C@H](OC)[C@H]3OC)[C@@H](N)C[C@H]2N)[C@H](OC)[C@@H](N)[C@@H]1OC.O=C(O)C(F)(F)F (stereo partly drawn)	> 256	> 256	> 256	256	> 256	> 256	> 256	> 256	> 256	> 256	> 256	> 256	> 256
NC[C@H]1OC(O[C@H]2[C@H](OCc3ccc(Cl)cc3)[C@@H](O[C@H]3O[C@H](COCc4ccc(Cl)cc4)[C@@H](OCc4ccc(Cl)cc4)[C@H](N)[C@H]3OCc3ccc(Cl)cc3)[C@H](N)C[C@@H]2N)[C@H](OCc2ccc(Cl)cc2)[C@@H](OCc2ccc(Cl)cc2)[C@@H]1OCc1ccc(Cl)cc1.O=C(O)C(F)(F)F (stereo partly drawn)	> 128	64	> 128	32	32	16	64	128	> 128	> 128	128	32	> 128
NC[C@H]1O[C@H](O[C@H]2[C@H](OC(=O)Nc3ccccc3)[C@@H](O[C@H]3O[C@H](COC(=O)Nc4ccccc4)[C@@H](OC(=O)Nc4ccccc4)[C@H](N)[C@H]3OC(=O)Nc3ccccc3)[C@H](N)C[C@@H]2N)[C@H](OC(=O)Nc2ccccc2)[C@@H](OC(=O)Nc2ccccc2)[C@@H]1OC(=O)Nc1ccccc1.O=C(O)C(F)(F)F	> 256	> 256	> 256	4	32	8	64	> 256	> 256	> 256	> 256	32	> 256
NC[C@H]1OC(O[C@H]2[C@H](OCc3ccccc3)[C@@H](O[C@H]3O[C@H](COCc4ccccc4)[C@@H](OCc4ccccc4)[C@H](N)[C@H]3OCc3ccccc3)[C@H](N)C[C@@H]2N)[C@H](OCc2ccccc2)[C@@H](OCc2ccccc2)[C@@H]1OCc1ccccc1.O=C(O)C(F)(F)F (stereo partly drawn)	> 64	16	> 64	4	8	8	32	32	> 64	> 64	32	8	> 64
NC[C@@H]1O[C@@H](O[C@H]2[C@H](O)[C@@H](O[C@H]3O[C@H](CO)[C@@H](O)[C@H](N)[C@H]3O)[C@H](N)C[C@@H]2N)[C@@H](O)[C@H](O)[C@H]1O [KANAMYCIN A]	32 (≈ 66 µM)	32 (≈ 66 µM)	1 (≈ 2.06 µM)	2 (≈ 4.13 µM)	4 (≈ 8.26 µM)	128 (≈ 264 µM)	8 (≈ 16.5 µM)	8 (≈ 16.5 µM)	> 512	> 512	16 (≈ 33 µM)	> 512	> 512
NC[C@@H]1O[C@H](O[C@H]2[C@@H](OCc3ccccc3)[C@H](O[C@@H]3[C@@H](OCc4ccccc4)[C@H](N)C[C@H](N)[C@H]3O[C@H]3O[C@H](CN)[C@@H](OCc4ccccc4)[C@H](OCc4ccccc4)[C@H]3N)O[C@@H]2COCc2ccccc2)[C@H](N)[C@@H](OCc2ccccc2)[C@@H]1OCc1ccccc1.O=C(O)C(F)(F)F	16	4	8	2	4	2	16	8	64	8	16	4	32

— ChEMBL document CHEMBL1158537, “Antibacterial activities of aminoglycoside antibiotics-derived cationic amphiphiles. Polyol-modified neomycin B-, kanamycin A-, amikacin-, and neamine-based amphiphiles with potent broad spectrum antibacterial activity” (2010)
